Most compounds without a hit are left out; they make up all but 9.3% or so of the library.
D1 allo mod = D1 CRE-luciferase signal change, two-sided – cell-based, HEK293 D1, dopamine EC30, D1 allosteric modulator project, primary screen | D(1A) dopamine receptor (Homo sapiens), P21728 | dopamine EC30 potentiation; actives deviate in either direction | B-score at 10 µM | hit rate 5.9% among 58,000 | AID 641, 2007;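 active means luminescence count or its row- and column-corrected plate score outside the 99.7% band of the plate's sample wells, on either side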
Target sequence (P21728 whole entry, looked up): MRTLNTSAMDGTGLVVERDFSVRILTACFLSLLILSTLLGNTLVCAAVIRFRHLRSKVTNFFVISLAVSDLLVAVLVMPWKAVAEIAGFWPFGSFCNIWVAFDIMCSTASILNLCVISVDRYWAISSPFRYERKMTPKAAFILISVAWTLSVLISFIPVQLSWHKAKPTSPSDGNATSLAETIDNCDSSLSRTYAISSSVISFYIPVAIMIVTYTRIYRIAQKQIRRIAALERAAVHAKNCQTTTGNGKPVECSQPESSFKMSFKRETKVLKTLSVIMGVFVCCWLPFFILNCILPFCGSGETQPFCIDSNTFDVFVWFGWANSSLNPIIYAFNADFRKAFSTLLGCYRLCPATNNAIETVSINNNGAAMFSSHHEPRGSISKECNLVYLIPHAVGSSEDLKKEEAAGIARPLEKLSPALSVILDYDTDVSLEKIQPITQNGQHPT
Ecoli WT expand = growth inhibitors of wild-type E. coli, primary screen, strain BW25113, expanded library, OD600; OD600 absorbance; hit rate 0.15% among 98,000; growth inhibition, % at 100 µM;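 active means growth inhibition above about 50% at one test dose, limit read from the data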;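 further: growth measured after 20 h incubation at 37 °C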
PostGolgi ctrl = growth inhibition of yeast control strain, primary screen, counter-screen for post-Golgi transport modulator project; efflux-deficient yeast background strain, growth absorbance A615, 16 h; inhibition, % at 10 µM; hit rate 5% among 98,000; AID 738, 2007
PostGolgi yeast = phenotypic screen on post-Golgi transport, primary screen; inhibition, % at 10 µM; post-Golgi transport phenotypic cell assay; hit rate 0.9% among 98,000;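 further: yeast cells grown in 1536-well plates; yeast grown about 18 h at 30C before absorbance read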
DAT uptake mod = changed hDAT dopamine uptake under cocaine IC80, either direction, primary screen, cocaine antagonist project, cell-based, LLC-PK1 hDAT, [14C]-dopamine uptake, MLSMR; hit rate 1.3% among 110,000; B-score at 10 µM; Sodium-dependent dopamine transporter (Homo sapiens), Q01959; LLC-PK1 hDAT cells, [14C]-dopamine uptake with cocaine IC80; actives deviate in either direction;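 active means Z score or B-score, a plate-position-corrected score, falls beyond the plate's 99.7% confidence bounds, in either direction; inactive means both scores lie inside the 99.7% bounds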;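 further: scored against the spread of the other compound wells on the same plate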
Ecoli tolC = growth inhibitors of E. coli tolC mutant, primary screen, strain BW25113 ΔtolC::kan, 384-well; OD615; growth inhibition, % at 10 µM (by protocol); hit rate 2.2% among 65,000; AID 573, 2007;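 active means growth inhibition at or above a cutoff equal to the mean over every tested compound plus 3 SD, cut at about 60% in these data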;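 further: growth measured after 20 h incubation at 37 °C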
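Test system: E. coli BW25113 ΔtolC::kan bacteria | Medium: Kanamycin-containing LB broth (50 µg/mL) | Dosing: One dose of 10 µM final | Times: 20 h incubation with compound, 37 °C | Detection: Optical density read at 615 nm | Read-out basis: Percent growth inhibition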
An asterisk follows results filed as active; / = no result shown. Unless noted, no stated cut-off is given here; in the data, active means inhibition above about 30%; inactive means the rest.

SMILES | D1 allo mod | Ecoli WT expand | PostGolgi ctrl | PostGolgi yeast | DAT uptake mod | Ecoli tolC
CC(C)(C)S(=O)(=O)c1cnc2c(-c3ccc(Cl)cc3)cnn2c1N | / | -13 | 34* | 4 | -0.058 | /
CCc1ccc2nc(N3CCN(C)CC3)c(C#N)cc2c1 | -4.9* | 7 | 0 | 1 | -0.42 | -11
COC(=O)c1ccc(OC(=O)c2ccco2)cc1 | 0.014 | -2 | 5 | -7 | -7.5* | -8
Cc1cc(C)nc(SCc2nnc(SCC(=O)Nc3nccs3)n2Cc2ccco2)n1 | 0.75 | 0 | 7 | 2 | 2.2 | 8
CCC(=O)NCCc1nc2ccccc2n1Cc1ccccc1 | / | / | / | / | 0.6 | /
Nc1ncc(-c2nnnn2-c2ccc(Cl)cc2)c(-c2ccc(Cl)cc2)n1 | / | -9 | 36* | -10 | -0.25 | /
CC/C(=N\NC(=O)c1ccc(-c2ccccc2)cc1)C12CC3CC(CC(C3)C1)C2 | / | -12 | 1 | -6 | -0.32 | /
CCOC(=O)c1c(C)[nH]c(C(=O)C(C)OC(=O)c2cccc(OCc3c(C)noc3C)c2)c1C (stereo not drawn) | 2 | -18 | 8 | -6 | 1.4 | 43
O=C(Nc1ccccc1)c1ccc(S(=O)(=O)N2CCCC2)cc1 | -0.57 | -3 | 3 | -10 | 0.066 | -4
CCCCc1nc(NCC2CCCO2)c(C#N)c2c1COC(C)(C)C2 (stereo not drawn) | / | 2 | 96* | 2 | 0.039 | -3
Cc1cc2oc(C(=O)NCc3ccncc3)c(C)c2cc1C | -0.76 | 4 | 36* | -7 | -0.59 | 33
CC1(C)COC(c2cccn2Cc2ccc(F)cc2Cl)=N1 | / | 8 | 8 | 10 | -1.3 | /
O=C1c2ccccc2C(=O)c2c(NCc3cccnc3)cccc21 | / | 1 | 34* | -2 | 2.5 | /
COCc1nnc(NC(=O)c2sc3ccccc3c2Cl)s1 | -1.5 | -7 | 30* | -3 | 1.1 | 47
CSCC[C@H](NC(=O)OC(C)(C)C)c1nnc(SCC=C(C)C)o1 | -0.024 | 1 | -7 | -2 | 0.82 | 19
Cc1cccc(Nc2nc(NCc3ccco3)nc(N3CCOCC3)n2)c1 | -0.21 | -13 | 1 | 3 | 1.4 | 62*
CCOC(=O)c1nnc(-c2ccccc2)nc1NCc1ccccc1 | / | -5 | 35* | 15 | -0.48 | /
COc1cccc(-c2nnc(NC(=O)C(C)C)o2)c1 | / | 9 | -2 | -11 | 0.79 | /
COCC(C)NC(=O)NC1(C(F)(F)F)Oc2ccc(Cl)cc2O1 (stereo not drawn) | -0.14 | 4 | 8 | 2 | -3.2* | -13
COc1ccc(-n2c(Cc3cccn3C)nnc2SCC(=O)Nc2cccc(OC)c2)cc1 | 0.57 | 0 | 3 | -4 | 3.2 | 20
CC1CCN(C(c2ccc(N(C)C)cc2)c2nnnn2Cc2ccccc2)CC1 (stereo not drawn) | -1 | -4 | 12 | 3 | 0.62 | 5
C=CCn1c(Br)nc2c1c(=O)n(C)c(=O)n2C | 0.24 | -6 | -2 | -1 | 0.41 | -22
COc1cc(-c2noc(-c3cccs3)n2)cc(OC)c1OC | 0.32 | -10 | 7 | -7 | 0.79 | 7
CCCCNC(=O)c1cc2c(-c3ccc(Cl)cc3)nn(C)c2s1 | -1 | -6 | 2 | -2 | -0.047 | -2
Cc1cc(C)c2cc(CN(CCO)C(c3nnnn3Cc3ccc(F)cc3)C(C)C)c(=O)[nH]c2c1 (stereo not drawn) | 0.91 | -6 | 11 | -5 | 0.51 | 70*
SMILES | D1 allo mod | Ecoli WT expand | PostGolgi ctrl | PostGolgi yeast | DAT uptake mod | Ecoli tolC
CCCCc1nn(-c2cc(Cl)ccc2OC)c2c1C(=O)CC(C)(C)C2 | / | -4 | 32* | -4 | 0.17 | /
COC(=O)C(Cc1ccc(OC(=O)c2ccccc2C)cc1)N1Cc2ccccc2C1=O (stereo not drawn) | / | -18 | 18 | 15 | 3.3* | /
CCOc1cc(S(=O)(=O)Nc2ccc(CC)cc2)ccc1Cl | / | -16 | 41* | -8 | 0.83 | /
CC(c1ccco1)N(C(=O)COc1ccc(Cl)cc1Cl)c1ccccn1 (stereo not drawn) | -7.3* | -1 | 18 | 17 | -0.44 | 19
COC(=O)c1cc(=O)n(CCc2ccc(OC)c(OC)c2)c(=Nc2ccc(F)c(Cl)c2)s1 | / | -7 | 15 | 0 | -0.57 | /
CC(C)CC(c1nnnn1Cc1ccco1)N1CCN(c2cccc(Cl)c2)CC1 (stereo not drawn) | -1 | -11 | 40* | -8 | -0.54 | 9
CCN(CC)S(=O)(=O)c1cccc2c(N(C)C)cccc12 | -0.09 | -1 | 17 | 1 | 0.68 | 1
CC(C)=CCc1c(O)cc(O)c2c(=O)c3c(CC=C(C)C)c(O)ccc3oc12 | / | / | / | / | 1.7 | /
Cc1oc(-c2ccccc2F)nc1CSCC(=O)NCc1ccc2c(c1)OCO2 | 0.99 | 15 | -8 | -13 | 0.66 | 10
CSc1ccc(-c2nc3cnccn3c2Nc2ccc3c(c2)OCO3)cc1 | / | -10 | 16 | -11 | 1.2 | /
COC(=O)CCCC1=CC2=CC(=O)C(C)(OC(=O)c3cccs3)C(=O)C2=CN1C1CC1 (stereo not drawn) | / | / | / | / | -0.34 | /
CC(=O)N1CCN(c2ccccc2NC(=O)COc2ccc(Cl)cc2Cl)CC1 | 2.2 | 0 | 50* | 0 | -0.092 | 25
Cc1ccc(-c2nn(-c3ccccc3)cc2C2SCC(=O)N2Cc2ccccc2)o1 (stereo not drawn) | 0.017 | -23 | 58* | 2 | -0.039 | 42
Cc1cccc(N2CCN(C(=O)C(C)C)CC2)c1C | / | 0 | 85* | 91* | 0.06 | /
Cc1cc(C2N=C(N)Nc3nc4ccccc4n32)c(C)n1-c1ccccc1Cl (stereo not drawn) | 0.056 | 10 | 13 | 9 | -0.23 | 61*
COc1cc2c(cc1NC(=O)CCCN1C(=O)CCC1=O)oc1ccccc12 | -0.56 | 4 | -3 | 1 | 2.7* | -1
OC(COc1ccc(Cl)c2ccccc12)CN1CCN(c2ccccn2)CC1 (stereo not drawn) | -0.83 | -6 | 34* | -2 | / | 100*
Cc1nn(Cc2ccccc2)c2sc(C(=O)N3CCN(Cc4ccc5c(c4)OCO5)CC3)cc12 | -1.2 | -16 | 14 | 4 | 0.51 | 60
COc1ccc(OC)c(NS(=O)(=O)c2ccc(NC(C)=O)cc2)c1 | / | 7 | 4 | -4 | -0.099 | /
Cc1ccc(-c2nnc(N3CCN(C(=O)CSc4ncn[nH]4)CC3)c3ccccc23)cc1 | -1.9 | 6 | -3 | 5 | 2.7* | 10

Source: PubChem (several laboratories)
